{"source": "ChEMBL document CHEMBL1123146", "about": "“Design, synthesis, and evaluation of omega-iodovinyl- and omega-iodoalkyl-substituted methyl-branched long-chain fatty acids” (J Med Chem, 1985)", "key": {"Rattus norvegicus [1]": {"test_system": "Rattus norvegicus", "assay": "Concentration was measured in lungs tissue of unfasted Fischer 344 rats administered intravenously after 60 minute (radiolabeled with [123I]-", "type": "ADME, organism-based, Lung", "conditions": "in vivo, iv, 1 h"}, "Rattus norvegicus [2]": {"test_system": "Rattus norvegicus", "assay": "Concentration was measured in lungs tissue of unfasted Fischer 344 rats administered intravenously after 4 hr (radiolabeled with [125I]-", "type": "ADME, organism-based, Lung", "conditions": "in vivo, iv"}, "Rattus norvegicus [3]": {"test_system": "Rattus norvegicus", "assay": "Concentration was measured in liver tissue of fasted Fischer 344 rats administered intravenously after 4 hr (radiolabeled with [125I]-", "conditions": "in vivo, iv"}, "Rattus norvegicus [4]": {"test_system": "Rattus norvegicus", "assay": "Concentration was measured in mean heart/blood tissue of unfasted Fischer 344 rats administered intravenously after 4 hr (radiolabeled with [125I]-", "type": "ADME, organism-based", "conditions": "other tissue, iv"}, "Rattus norvegicus [5]": {"test_system": "Rattus norvegicus", "assay": "Concentration was measured in liver tissue of unfasted Fischer 344 rats administered intravenously after 5 minute (radiolabeled with [123I]-", "type": "ADME, organism-based", "conditions": "in vivo, iv, 5 min"}, "Rattus norvegicus [6]": {"test_system": "Rattus norvegicus", "assay": "Concentration was measured in heart tissue of unfasted Fischer 344 rats administered intravenously after 60 minute (radiolabeled with [125I]-", "type": "ADME, organism-based", "conditions": "in vivo, iv, 1 h", "procedure,_shortened": "(§1)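 Female Fischer 344 rats, 10-12 weeks old, 170-200 g, with food and water ad libitum. The 125I-fatty acid was taken up in ethanol, added dropwise to stirred 6% BSA at ~40 °C (final ethanol 10%), filtered, and given as 0.5 mL via lateral tail vein under ether anesthesia. Rats were killed by cervical fracture; blood was taken by cardiac puncture. Organs were rinsed, blotted, weighed and gamma-counted against injectate standards to give %ID/g. Five rats per time point.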"}, "Rattus norvegicus [7]": {"test_system": "Rattus norvegicus", "assay": "Concentration was measured in blood tissue of unfasted Fischer 344 rats administered intravenously after 5 minute (radiolabeled with [125I]-", "type": "ADME, organism-based", "conditions": "in vivo, iv, 5 min", "procedure,_shortened": "as §1"}, "Rattus norvegicus [8]": {"test_system": "Rattus norvegicus", "assay": "Concentration was measured in mean heart/blood tissue of unfasted Fischer 344 rats administered intravenously after 4 hr (radiolabeled with [123I]-", "type": "ADME, organism-based", "conditions": "in vivo, iv"}, "Rattus norvegicus [9]": {"test_system": "Rattus norvegicus", "assay": "Concentration was measured in lungs tissue of unfasted Fischer 344 rats administered intravenously after 30 minute (radiolabeled with [123I]-", "type": "ADME, organism-based, Lung", "conditions": "in vivo, iv, 0.5 h"}, "Rattus norvegicus [10]": {"test_system": "Rattus norvegicus", "assay": "Concentration was measured in heart tissue of unfasted Fischer 344 rats administered intravenously after 30 minute (radiolabeled with [123I]-", "type": "ADME, organism-based", "conditions": "in vivo, iv, 0.5 h"}, "Rattus norvegicus [11]": {"test_system": "Rattus norvegicus", "assay": "Concentration was measured in lungs tissue of unfasted Fischer 344 rats administered intravenously after 4 hr (radiolabeled with [123I]-", "type": "ADME, organism-based, Lung", "conditions": "in vivo, iv"}, "Rattus norvegicus [12]": {"test_system": "Rattus norvegicus", "assay": "Concentration was measured in tissue of unfasted Fischer 344 rats administered intravenously after 60 minute (radiolabeled with [125I]-", "type": "ADME, organism-based", "conditions": "in vivo, iv, 1 h", "procedure,_shortened": "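Female Fischer 344 rats, 10–12 weeks old (170–200 g), with food and water ad libitum, five per time point. The radioiodinated fatty acid was dissolved in ethanol, added to 6% BSA at ~40 °C (final 10% ethanol), filtered, and injected into a lateral tail vein (0.5 mL) under ether anesthesia. Blood was taken by cardiac puncture; organs were rinsed, blotted, weighed and gamma-counted against injectate standards. Output is % injected dose/g.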"}, "Rattus norvegicus [13]": {"test_system": "Rattus norvegicus", "assay": "Concentration was measured in kidney tissue of unfasted Fischer 344 rats administered intravenously after 5 minute (radiolabeled with [125I]-", "type": "ADME, organism-based", "conditions": "in vivo, iv, 5 min", "procedure,_shortened": "as §1"}, "Rattus norvegicus [14]": {"test_system": "Rattus norvegicus", "assay": "Concentration was measured in kidney tissue of unfasted Fischer 344 rats administered intravenously after 5 minute (radiolabeled with [123I]-", "type": "ADME, organism-based", "conditions": "in vivo, iv, 5 min"}, "Rattus norvegicus [15]": {"test_system": "Rattus norvegicus", "assay": "Concentration was measured in blood tissue of unfasted Fischer 344 rats administered intravenously after 4 hr (radiolabeled with [125I]-", "type": "ADME, organism-based", "conditions": "in vivo, iv"}, "Rattus norvegicus [16]": {"test_system": "Rattus norvegicus", "assay": "Concentration was measured in heart tissue of unfasted Fischer 344 rats, administered intravenous, after 5 minute (radiolabeled with [125I]-", "type": "ADME, organism-based", "conditions": "in vivo, 5 min", "procedure,_shortened": "as §1"}}, "data": [{"smiles": "CC(CCCCCCCCCCCCCC/C=C/I)CC(=O)O.O=C(O)CCCCCCCCCCCCCCCC/C=C/I", "note": "(stereo unspecified)", "values": [{"measurement": "Distribution", "setting": "Rattus norvegicus [1]", "value": 1.21, "unit": "%"}, {"measurement": "Distribution", "setting": "Rattus norvegicus [2]", "value": 0.81, "unit": "%"}, {"measurement": "Distribution", "setting": "Rattus norvegicus [3]", "value": 1.11, "unit": "%"}, {"measurement": "Distribution", "setting": "Rattus norvegicus [4]", "value": 2.6, "unit": "%"}, {"measurement": "Distribution", "setting": "Rattus norvegicus [5]", "value": 4.87, "unit": "%"}, {"measurement": "Distribution", "setting": "Rattus norvegicus [6]", "value": 2.56, "unit": "%"}, {"measurement": "Distribution", "setting": "Rattus norvegicus [7]", "value": 0.91, "unit": "%"}, {"measurement": "Distribution", "setting": "Rattus norvegicus [8]", "value": 0.96, "unit": "%"}, {"measurement": "Distribution", "setting": "Rattus norvegicus [9]", "value": 1.32, "unit": "%"}, {"measurement": "Distribution", "setting": "Rattus norvegicus [10]", "value": 1.19, "unit": "%"}, {"measurement": "Distribution", "setting": "Rattus norvegicus [11]", "value": 1.23, "unit": "%"}, {"measurement": "Distribution", "setting": "Rattus norvegicus [12]", "value": 2.94, "unit": "%"}, {"measurement": "Distribution", "setting": "Rattus norvegicus [13]", "value": 1.06, "unit": "%"}, {"measurement": "Distribution", "setting": "Rattus norvegicus [14]", "value": 1.12, "unit": "%"}, {"measurement": "Distribution", "setting": "Rattus norvegicus [15]", "value": 0.53, "unit": "%"}, {"measurement": "Distribution", "setting": "Rattus norvegicus [16]", "value": 4.89, "unit": "%"}]}]}
